Bioassay records: PubChem BioAssay, The Scripps Research Institute Molecular Screening Center
Only some compounds are listed: those with a hit (about 1.8% of all), similar ones and a draw of the others.
M5 PAM: human M5 muscarinic receptor positive allosteric modulators, primary screen, CHO-K1 cells, Fluo-8 calcium fluorescence; Muscarinic acetylcholine receptor M5 (Homo sapiens), P08912; CHO-K1 hM5, ACh EC20 PAM; 0% = ACh EC20, 100% = ACh EC100; activation, % at 3 µM; hit rate 0.3% among 360,000; AID 624038, 2012;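 active means activation above the run cutoff, the mean activation of all test compounds plus 3 SD, cut at about 18% in these data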
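Probe or stimulus: acetylcholine, EC20 level; Assay system: human M5 receptor in CHO-K1 cells; Schedule: compound preincubation 140 s before EC20 acetylcholine addition; Technique: intracellular calcium via Fluo-8 fluorescence; Dosing: single-point, 3 µM nominal; Read-out basis: percent activation from peak-over-basal fluorescence ratio, scaled EC20-to-EC100 acetylcholine; Repeats: one well per compound, no replicates.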
CHRM5 antagonist: human M5 muscarinic receptor antagonists, primary screen, CHO cells, Fluo-8 calcium fluorescence; AID 624040, 2012; Muscarinic acetylcholine receptor M5 (Homo sapiens), P08912; CHO-hM5 cells, ACh EC80; inhibition, % at 3 µM; hit rate 0.59% among 360,000;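 active means inhibition above a per-plate cutoff, the mean of that plate's test compounds plus 3 SD, cut at about 27% in these data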;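 further: 0% = acetylcholine EC80 with DMSO and 100% = DMSO without agonist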
CHRM4 agonist: human M4 muscarinic receptor agonists, primary screen, CHO-K1 cells, Fluo-8 calcium fluorescence | Muscarinic acetylcholine receptor M4 (Homo sapiens), P08173 | CHO-K1 hM4/Gqi5; vehicle 0%, full acetylcholine response 100% | activation, % at 3 µM | hit rate 0.14% among 360,000 | AID 624127, 2012;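 active means activation above the run mean over all test wells plus 3 SD, cut at about 32% in these data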;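 further: peak over basal fluorescence ratio per well then scaled between controls; 0% = DMSO wells and 100% = acetylcholine at EC100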
Target sequence (P08173 whole entry, looked up): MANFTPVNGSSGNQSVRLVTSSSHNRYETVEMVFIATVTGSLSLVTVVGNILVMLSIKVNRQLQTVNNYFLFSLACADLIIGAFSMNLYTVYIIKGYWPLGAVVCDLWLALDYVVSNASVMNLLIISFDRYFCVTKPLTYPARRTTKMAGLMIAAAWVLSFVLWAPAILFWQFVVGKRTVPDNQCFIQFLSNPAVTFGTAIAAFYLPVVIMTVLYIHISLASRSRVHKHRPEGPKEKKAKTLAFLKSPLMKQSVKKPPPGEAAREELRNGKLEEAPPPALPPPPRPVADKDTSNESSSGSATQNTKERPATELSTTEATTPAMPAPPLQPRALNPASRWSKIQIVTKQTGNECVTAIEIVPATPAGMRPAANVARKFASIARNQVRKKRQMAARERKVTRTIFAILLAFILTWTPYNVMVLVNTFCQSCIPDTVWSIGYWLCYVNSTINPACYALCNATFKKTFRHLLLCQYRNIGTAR
CHRM5 agonist: human M5 muscarinic receptor agonists, primary screen, CHO-K1 cells, Fluo-8 calcium fluorescence; Muscarinic acetylcholine receptor M5 (Homo sapiens), P08912; CHO-K1 hM5 cells; 0% DMSO wells, 100% maximal acetylcholine response; activation, % at 3 µM; hit rate 0.19% among 360,000; AID 624037, 2012;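 active means activation above the run's mean over test compounds plus 3 SD, cut at about 23% in these data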;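 further: signal is peak over basal fluorescence ratio across the kinetic read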
CHRM4 PAM: human M4 muscarinic receptor positive allosteric modulators, primary screen, CHO-K1 cells, Fluo-8 calcium fluorescence; Muscarinic acetylcholine receptor M4 (Homo sapiens), P08173; activation, % at 3 µM; CHO-K1 hM4/Gqi5, ACh EC20; 0% = ACh EC20, 100% = maximal ACh; hit rate 0.4% among 360,000; AID 624126, 2012;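 active means activation above its plate's cutoff, the mean activation of sample wells plus 3 SD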
CHRM4 antagonist: human M4 muscarinic receptor antagonists, primary screen, CHO cells, Fluo-8 calcium fluorescence. Muscarinic acetylcholine receptor M4 (Homo sapiens), P08173. inhibition, % at 3 µM. hit rate 0.73% among 360,000. CHO-hM4 cells, ACh EC80;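 active means inhibition above its plate's cutoff, the mean inhibition of sample wells plus 3 SD, cut at about 27% in these data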;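 further: 0% = acetylcholine EC80 with DMSO and 100% = DMSO without agonist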
Numbers without * were called inactive.

SMILES | M5 PAM | CHRM5 antagonist | CHRM4 agonist | CHRM5 agonist | CHRM4 PAM | CHRM4 antagonist
O=C(O)c1ccc2c(c1)C(=O)N(CCC1=CCCCC1)C2=O | 2.1 | -9.0 | 0.8 | 2.6 | 11.0 | -3.9
COc1ccc(C(CNc2ncnc3sc(C)c(C)c23)N(C)C)cc1 (stereo not drawn) | -14.6 | 16.2 | 4.5 | -6.8 | -15.0 | -9.1
CC(=O)N1CCN(C23CC4CC(CC(C4)C2)C3)CC1 | -1.6 | 1.8 | 0.3 | -1.1 | -1.2 | 1.3
C=CCC[C@@H](Cc1ccc(F)cc1)C(=O)OC[C@@H]1CCCN1C(=O)[C@H](CC=C)CC(=O)N[C@H](CO)Cc1ccccc1 | -2.9 | 8.0 | 5.6 | -1.6 | 0.6 | 0.0
CCc1cc(C(=O)OC)c(NC(=O)c2ccoc2C)s1 | 8.0 | -9.4 | -0.4 | 1.4 | 9.1 | 5.5
c1ccc2c(c1)Cn1nnnc1-2 | 18.4* | -7.7 | 0.4 | 1.4 | 11.5 | 4.4
Cc1c(Cl)cccc1NC(=S)NCC1COc2ccccc2O1 (stereo not drawn) | -20.1 | 38.6* | 13.9 | -1.4 | -14.2 | 4.3
C=CCN(CC=C)C(=O)CN1C(=O)NC(c2ccccc2)(c2ccccc2)C1=O | 2.4 | -6.9 | 3.2 | 0.7 | 17.8* | -36.5
Cc1ccc(S(=O)(=O)N2CCN(C(=O)CSc3ccc(F)cc3)CC2)cc1 | 19.2* | 29.0* | 15.5 | -0.2 | 31.8* | 24.0
Cc1ccc2nc(SCC(=O)O)nc(C)c2c1 | 4.5 | -3.5 | 0.9 | -0.1 | 18.8* | -1.3
Cc1c(CN2CCC(CO)(CCOc3ccccc3)CC2)[nH]c2c(Cl)cccc12 | 3.0 | 10.0 | 14.7 | 1.2 | -14.7 | 28.8*
Cc1ccc(CNc2ncnc3c2cnn3C2CCCCO2)cc1 (stereo not drawn) | -8.1 | 6.2 | 1.1 | 0.1 | 6.6 | -5.2
O=C(Nc1cccc(S(=O)(=O)N2CCOCC2)c1)C1CCN(S(=O)(=O)c2ccccc2)CC1 | 2.7 | 8.4 | 2.5 | -1.3 | 3.3 | -5.9
CCc1nc2c(OCc3ccc(C(F)(F)F)cc3)cccn2c1N(C)C(=O)C(C)C | -1.0 | -0.9 | -0.9 | -3.2 | 2.1 | -0.7
CCCC(=O)N1CCC1(C)C(=O)NS(=O)(=O)c1ccc(OC)cc1 (stereo not drawn) | -7.1 | -2.0 | 0.3 | 2.4 | 5.8 | 0.7
Cc1cc(C)nc(/N=C(\N)Nc2ccc(OCCC(C)C)cc2)n1 | -35.2 | 76.3* | 105.3* | 64.5* | -18.6 | 86.1*
Cc1cc(C(=O)N2CCC2(C)C(=O)NCCC#N)nn1C (stereo not drawn) | 2.7 | -3.8 | 0.0 | -0.6 | 0.8 | -4.7
COC(=O)c1ccc(CN2CCN(C3CCCCC3)C(CCO)C2)cc1 (stereo not drawn) | 7.2 | -7.6 | 0.1 | -21.2 | -50.3 | 60.5*
O=C(COC(=O)CCC(=O)c1cccs1)Nc1ccc(F)c(F)c1F | 2.7 | -0.6 | 1.3 | 1.5 | 1.8 | 2.7
O=C(c1ccccc1F)N1CCC2CC1c1cc(N3CCCCC3)ccc12 (stereo not drawn) | -1.6 | -9.7 | 4.1 | 0.6 | -8.4 | 1.9
O=C(O)c1ccc(Br)cn1 | 12.6 | -4.8 | 1.1 | 1.7 | 20.5* | -0.8
COc1ccc(-n2nc3c(c2NC(=O)c2ccc(Br)o2)CS(=O)(=O)C3)cc1 | -0.9 | 4.3 | 4.0 | -3.5 | 24.2* | 6.0
CN(C)CCCN1C(=O)c2cccc3c(Br)ccc(c23)C1=O | 5.2 | 9.0 | 1.3 | 1.6 | -11.2 | 3.9
CC1CCc2sc(C(=O)NNC(=S)NC3CC3)cc2C1 (stereo not drawn) | -13.4 | 4.3 | 1.2 | -2.3 | -0.9 | 6.3
CCN1/C(=C/c2ccc3cc(C)ccc3[n+]2CC)Sc2ccccc21 | -20.8 | 60.1* | 13.8 | 24.2* | -9.5 | 33.2*
SMILES | M5 PAM | CHRM5 antagonist | CHRM4 agonist | CHRM5 agonist | CHRM4 PAM | CHRM4 antagonist
O=C(O)c1ccccc1C(=O)Nc1nc(-c2ccc3ccccc3c2)cs1 | 4.5 | 8.7 | -2.2 | -2.9 | 23.5* | 3.1
O=C(COC(=O)c1ccc(Cl)nc1)NCCc1ccccc1 | -0.7 | 1.9 | 0.7 | 2.2 | -0.1 | 10.7
COc1ccccc1CNC(=O)C1=CCN(S(=O)(=O)c2ccc(C)cc2)CC1 | 19.2* | -0.7 | 1.7 | 0.9 | 4.8 | 24.0
COc1cc(-c2noc(C)c2-c2ccc(N(C)C)nc2)cc(OC)c1OC | -11.6 | 12.0 | 35.8* | 36.1* | -7.2 | -3.0
Cc1sc2ncnc(NCc3ccccc3)c2c1C | -15.9 | 29.0* | 9.0 | 2.3 | -6.0 | 21.2
COc1cc2sc(C)nc2c2sccc12 | -1.0 | -22.9 | -0.3 | -5.8 | 18.2* | -9.8
CC(C)[C@H](NC(=O)OC(C)(C)C)c1nnc(S(=O)(=O)Cc2c(F)cccc2Cl)o1 | -2.8 | 7.9 | 2.4 | -1.8 | -15.5 | 43.2*
O=S(=O)(CCc1nc2ccccc2[nH]1)c1ccc(Cl)cc1 | 1.1 | -13.7 | 2.1 | 0.7 | 22.9* | -10.1
Nc1ccc(S(=O)(=O)N2CCc3ccccc32)cc1 | -0.8 | 7.4 | 0.6 | -1.8 | -1.9 | 12.4
CC1(c2nnnn2C2CCCCC2)CCC(=O)N1Cc1ccc2c(c1)OCO2 (stereo not drawn) | 2.8 | 1.0 | 2.5 | 6.6 | 6.8 | -2.8
O=C(Nc1nnc(-c2ccco2)o1)c1ccc(S(=O)(=O)N2CCCC2)cc1 | 6.8 | -14.7 | 0.8 | 0.0 | 2.3 | 5.1
COc1ccccc1C(NC(=O)C1CCN(CCc2ccc(Br)cc2)CC1)c1ccccn1 (stereo not drawn) | -4.4 | 1.9 | 0.5 | -3.1 | 2.5 | -0.1
O=C(Nc1cccnc1)OCc1ccccc1 | -2.3 | -37.3 | 1.5 | 8.8 | 2.1 | -1.1
CN(C)c1ccc(C2N3CC4(C)CN2CC(C)(C3)C4O)cc1 (stereo not drawn) | 0.7 | -9.7 | 1.2 | -0.6 | 11.5 | -28.6
CCN1CCc2c(sc(NC(=O)Nc3ccc(Cl)c(Cl)c3)c2C(N)=O)C1 | -19.2 | 58.0* | 123.8* | 76.7* | -43.7 | 51.2*
Cc1cc(NC(=O)CSc2nnc(COc3cccc(C)c3C)n2Cc2ccco2)no1 | 3.8 | -5.3 | 0.9 | 1.7 | 28.8* | -6.6
C[C@H](CO)N1C[C@H](C)[C@H](CN(C)Cc2cncnc2)Oc2cc(Br)ccc2S1(=O)=O | -3.6 | 7.2 | 1.9 | 1.1 | -0.2 | -5.8
Cc1ccc(C(=O)c2c(C)oc3c2C(=O)C(=O)c2ccccc2-3)cc1 | -7.9 | 12.5 | 6.3 | -4.5 | -7.3 | 7.4
Cc1ccc(S(=O)(=O)Oc2ccc(/C=C(/NC(=O)c3ccccc3)C(=O)NC(C)C(=O)O)cc2)cc1 (stereo not drawn) | -2.7 | -4.6 | 0.0 | -1.4 | -4.3 | 2.3
CCOC(=O)c1ccccc1-n1c(C)cc(C2N=C(N)Nc3nc4ccccc4n32)c1C (stereo not drawn) | -22.4 | 8.6 | 0.9 | -6.6 | -16.0 | 59.6*
